87 molecules from PubChem BioAssay AID651647 (Sanford-Burnham Center for Chemical Genomics, 2012) can be followed below.

In all, about 360,000 compounds went through this assay and about 220 (0.061%) were called active. Many of the other results were omitted from the sample, so actives are more common in it than they were. A number with no mark means an inactive call.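 How the source made its calls: active means GFP/RFP ratio change of at least 30% with cell ATP level not reduced by more than half and red fluorescence within 50% of control; inactive means the rest, inconclusive results apart.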

In the test the target is Matrix metalloproteinase-14 (Homo sapiens) (UniProt P50281). As to the kind of experiment: MT1-MMP activation inhibitors, cellular reporter – HT1080 RFP-PRO-GFP cells, GFP/RFP fluorescence, primary screen (AID 651647). The settings on record: overnight, at 20 µM, active compounds read high, percent of plate control window, DMSO zero. The method, boiled down:
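Material – HT1080 RFP-PRO-GFP cells · Control set – DMSO wells and RFP-L50D-GFP cells · Incubation – overnight cell settling, then overnight compound exposure, 37 °C, 5% CO2 · Compound dosing – single-point 20 µM compound, 1% DMSO · Read-out – GFP/RFP fluorescence ratio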
As for `Cc1ccc(C(=O)Nc2nnc(C3=COCCO3)o2)cc1C`, the GFP/RFP ratio change is -0.926%.

For `COc1ccc(C)cc1NC(=O)CCCN1C(=O)NC(C)(C)C1=O`, the GFP/RFP ratio change was -3.61%.

Regarding `CC(Sc1nncs1)C(=O)NCc1ccc2c(c1)OCO2` (configuration not stated), the GFP/RFP ratio change is 2.24%.

In the case of `C/C(=C\c1ccco1)CN1CCC(N2CCC(C(=O)N3CCOCC3)CC2)CC1`, the GFP/RFP ratio change was 0.944%.

For `COc1c(O)cccc1-c1nnn(CCC(=O)OCC(=O)c2ccccc2)n1`, the GFP/RFP ratio change is 4.76%.

Regarding `O=C(COC(=O)c1ccc(S(=O)(=O)N2CCCCCC2)cc1)Nc1ccccc1C(F)(F)F`, the GFP/RFP ratio change is -2.08%.

Take `Cc1nn(C)c(Oc2ccccc2)c1CCNS(=O)(=O)c1ccc(F)cc1`: the GFP/RFP ratio change was 0.853%.

On to `O=C(Cn1cnc2cc([N+](=O)[O-])ccc2c1=O)NC(=O)NCc1ccccc1`, for which the GFP/RFP ratio change was 1.03%.

With `CC1(C)OC(=O)C2=C(C[C@@H](C3CCCCC3)O[C@@H]2c2ccc(Cl)cc2)O1`, the GFP/RFP ratio change is -0.857%.

For the molecule `CC(C)CC(=O)N1CCN(Cc2cccc(Cl)c2)CC1`, the GFP/RFP ratio change was -0.171%.

With `CN1CC(c2ccccc2)C2(COc3ccccc3C2=O)C12C(=O)Nc1ccccc12` (configuration not stated), the GFP/RFP ratio change is -4.6%.

As for `O=C1c2ccccc2C(=O)N1CC1c2ccccc2CCN1S(=O)(=O)c1ccccc1` (configuration not stated), the GFP/RFP ratio change is -1.81%.

On to `Cc1ccc(S(=O)(=O)N2CC(C)N(S(C)(=O)=O)C2)cc1` (configuration not stated), for which the GFP/RFP ratio change was 0.163%.

With `S=C1Nc2cc(Cl)ccc2Sc2ccccc21`, the GFP/RFP ratio change was 1.33%.

For the molecule `CC(C)C(NC(=O)c1cccc(S(=O)(=O)N2CCOCC2)c1)C(=O)NCCc1ccccn1` (configuration not stated), the GFP/RFP ratio change is -6.01%.

In the case of `CC1(C(=O)NCc2ccc3c(c2)OCO3)CCN1CCc1ccccc1` (configuration not stated), the GFP/RFP ratio change is 2.41%.

As for `O=C(COC(=O)COc1ccccc1F)Nc1cccc(S(=O)(=O)N2CCCCC2)c1`, the GFP/RFP ratio change was 4.15%.

Regarding `Cc1cc(C)cc(Oc2nc3c(C)cccn3c(=O)c2/C=C(\C#N)C(=O)NC2CCS(=O)(=O)C2)c1` (configuration not stated), the GFP/RFP ratio change was -5.71%.

Consider `CC1CCCCC12NC(=O)N(CC(=O)OCc1c(F)cccc1Cl)C2=O` (configuration not stated), for which the GFP/RFP ratio change was -0.886%.

Regarding `CCN(CC(=O)Nc1ccc(NC(C)=O)cc1)C(=O)C1CC(=O)N(c2ccc3c(c2)OCCO3)C1` (configuration not stated), the GFP/RFP ratio change was 1.76%.

On to `CCCc1nc(-c2ccccc2O)n(-c2ccccc2)n1`, for which the GFP/RFP ratio change is 1.17%.

For the molecule `O=C(CSc1ccc(C(F)(F)F)cc1[N+](=O)[O-])NCCOc1ccccc1`, the GFP/RFP ratio change was -0.0162%.

Regarding `Cc1ccc2c(c1)N(S(=O)(=O)c1cc(-c3cc(C)no3)ccc1C)CCO2`, the GFP/RFP ratio change was 0.714%.

For the molecule `CC1(C)CC(=O)NC=C(c2ccccc2)C1`, the GFP/RFP ratio change was 0.817%.

For the molecule `Cc1cc(=O)oc2c1ccc1ccccc12`, the GFP/RFP ratio change was 0.0995%.

For `Cc1cc(OC(=O)c2ccc(Cl)cc2)cc(=O)n1C`, the GFP/RFP ratio change is 0.208%.

Take `COc1ccc(/C=C2\CCCC3C2=NN(C(=O)c2scnc2C)C3c2ccc(OC)cc2)cc1` (configuration not stated): the GFP/RFP ratio change was -11.9%.

As to `CCn1cc(CCC(=O)NCc2ccc(F)cc2)c2ccccc21`, the GFP/RFP ratio change is 1.53%.

Take `O=C(c1cccc(S(=O)(=O)N2CCCC2)c1)N(Cc1ccco1)C1CCS(=O)(=O)C1` (configuration not stated): the GFP/RFP ratio change is -1.85%.

On to `CCc1ccc(NC(=O)N[C@H](C(=O)O)C(C)CC)cc1` (some centres not stated), for which the GFP/RFP ratio change was 2.36%.

In the case of `O=C(C1CCN(S(=O)(=O)Cc2ccccc2)CC1)N1CCCc2ccccc21`, the GFP/RFP ratio change was -2.92%.

In the case of `CCOC(=O)C1C(C)C(C(C)(C)C)N(S(=O)(=O)c2ccc(C)cc2)C1c1ccccc1` (configuration not stated), the GFP/RFP ratio change is -10.4%.

`CCOc1ccc(NC(=O)[C@H](C)NC(=O)C2CC(=O)N(c3ccc(OC)cc3)C2)cc1` (some centres not stated): the GFP/RFP ratio change is 0.231%.

As for `CN(C)S(=O)(=O)c1cccc(NC(=O)COc2ccc3ccccc3c2)c1`, the GFP/RFP ratio change was 3.9%.

On to `Cc1ccc(NC(=O)CSc2nnc(CNC(=O)c3ccccc3F)o2)cc1Cl`, for which the GFP/RFP ratio change was 3.87%.

For the molecule `C=CCn1nc(C(=O)OCC)cc1-c1sc(NC(=O)c2ccccc2)nc1C`, the GFP/RFP ratio change is -9.54%.

With `CCC(C(=O)NCc1ccc(OC)cc1)n1nc(C)n2c(cc3occc32)c1=O` (configuration not stated), the GFP/RFP ratio change was -2.32%.

As to `O=C(c1ccc(F)c(S(=O)(=O)N2CCOCC2)c1)N(CCc1ccccc1)Cc1ccccc1`, the GFP/RFP ratio change was -8.33%.

As to `Cc1[nH]c2ccccc2c1-c1ccc(Cl)nn1`, the GFP/RFP ratio change is -0.969%.

As for `Cc1ccccc1C(=O)O`, the GFP/RFP ratio change was -0.112%.

Regarding `CCC(=O)N1CCCC1(C)C(=O)Nc1ccc2c(c1)CCN2C(C)=O` (configuration not stated), the GFP/RFP ratio change was -0.545%.

On to `CCOC(=O)c1cnc2c(c(C)nn2CC)c1Cl`, for which the GFP/RFP ratio change is 2.11%.

As for `Cc1cc(-c2nnc(CCC(=O)NC(c3ccccc3)c3ccccc3)o2)no1`, the GFP/RFP ratio change was -0.114%.

Regarding `Cc1ccc(CNC(=O)CC2Sc3ccccc3NC2=O)cc1` (configuration not stated), the GFP/RFP ratio change is 0.784%.

As for `Cc1cccc(C)c1NC(=O)C(Cl)C(=O)c1ccccc1` (configuration not stated), the GFP/RFP ratio change was -3.13%.

Consider `Brc1ccc(Nc2c3c(nc4ncnn24)CCC3)cc1`, for which the GFP/RFP ratio change is 1.92%.

For `O=c1[nH]nc(SCCS(=O)(=O)c2ccc(F)cc2)n1-c1ccccc1C(F)(F)F`, the GFP/RFP ratio change is 1.01%.

Turning to `N#C[C@]1(S(=O)(=O)c2ccccc2)C[C@@H]2ON=C(c3cccc(Br)c3)[C@@H]2C1`, the GFP/RFP ratio change was 2.88%.

Turning to `O=C1CCCC(O)=C1N=Nc1ccc2ncsc2c1`, the GFP/RFP ratio change is 4.19%.

As to `COCCNC(=O)COc1ccc(N(C)S(=O)(=O)c2ccc3ccccc3c2)cc1`, the GFP/RFP ratio change was 0.935%.

As to `CSc1cccc(NC(=O)C2CCCN2S(=O)(=O)c2ccc3c(c2)CCC(=O)N3)c1` (configuration not stated), the GFP/RFP ratio change was -0.538%.

`CN(C)c1ccc(NC(=O)CN2C3CCCC2CC(NC(=O)c2ccccc2)C3)cc1` (configuration not stated): the GFP/RFP ratio change is 6.85%.

In the case of `CC(C)[C@H](NC(=O)N1CCn2c1nc1ccccc12)C(=O)NCCc1ccccc1`, the GFP/RFP ratio change was 1.13%.

As to `CCOC(=O)C1(O)CC(C)=NN1C(=O)c1cccc(Br)c1` (configuration not stated), the GFP/RFP ratio change was 7.72%.

Regarding `COc1ccc(CCN2CC(C(=O)NCCN3CCNC3=O)CCC2=O)cc1` (configuration not stated), the GFP/RFP ratio change was 0.0278%.

Take `COc1ccc(-c2noc(C(C)NS(=O)(=O)c3ccc(NC(C)=O)cc3)n2)cc1` (configuration not stated): the GFP/RFP ratio change was -4.06%.

With `O=C1NC[C@H](CCCCN2C[C@H](Cc3ccc(O)cc3)N(CC3CCCCC3)C(=O)C2=O)N(CCc2ccccc2)C1=O`, the GFP/RFP ratio change is 1.64%.

Turning to `CCCCCCN1C[C@H](O)[C@@H](n2cc(C3CC3)nn2)C[C@@H]1c1ccc(Cl)cc1`, the GFP/RFP ratio change is 2.78%.

With `O=C(c1cc(Cl)cc(Cl)c1)N1CCC(=O)N(C(COCc2ccccc2)Cc2ccccc2)CC1` (configuration not stated), the GFP/RFP ratio change is -5.95%.

With `CCc1ccnc(NC(=O)Nc2ccc(OCc3ccccc3)cc2)c1`, the GFP/RFP ratio change is 3.94%.

`CCC1=C(OC(=O)N(CC)CC)N2C(=O)OC(=NCC3CC3)[C@]2(C)[C@H]2C1=CC[C@H]1C(=O)N(CC(=O)OC)C(=O)[C@H]12`: the GFP/RFP ratio change is -1.64%.

As for `CC(C)(C)n1nnc(CCc2nnn(C(C)(C)C)n2)n1`, the GFP/RFP ratio change is 2.72%.

In the case of `Cn1c(=S)sc2ccc3ccccc3c21`, the GFP/RFP ratio change is 2.62%.

`O=C1Nc2ccccc2NC(c2ccc3c(c2)OCO3)=C1N(Cc1ccc(F)cc1)C(=O)c1ccco1`: the GFP/RFP ratio change was 1.27%.

Regarding `O=C1CCN(Cc2ccccc2)CCN1[C@H](CSc1ccccc1)c1ccccc1`, the GFP/RFP ratio change is -2.64%.

As to `CCc1ccc(C2N3CC4([N+](=O)[O-])CN2CC([N+](=O)[O-])(C3)C4(C)C)cc1` (configuration not stated), the GFP/RFP ratio change is -2.43%.

For the molecule `O=C(Cn1c(-c2cscn2)nc2ccccc21)Nc1ccc(Cl)cc1`, the GFP/RFP ratio change was 0.072%.

For the molecule `O=c1cnnc(Nc2ccccc2)[nH]1`, the GFP/RFP ratio change was 7.04%.

Take `O=C(CCc1ccccc1F)N1CCN(c2ccccc2)CC1`: the GFP/RFP ratio change is -1.03%.

For `COc1ccc2c(c1)C=CC1(O2)N(CCO)c2ccccc2C1(C)C` (configuration not stated), the GFP/RFP ratio change was 52% (active).

Take `Cc1cccc(C)c1NC(=O)C1(C)c2cccc[n+]2CC(=O)N1Cc1cccs1` (configuration not stated): the GFP/RFP ratio change was -3.13%.

On to `COC(=O)c1cnc(Nc2cc(C)ccc2OC)c2ccccc12`, for which the GFP/RFP ratio change was -1.73%.

Turning to `Cc1ccccc1S(=O)(=O)NC(=O)C1(C)CCN1C(=O)C1(c2ccc(Cl)cc2)CC1` (configuration not stated), the GFP/RFP ratio change was 0.579%.

Turning to `O=C(NCCCn1ccnc1)C1CCCN(S(=O)(=O)c2cc(Cl)ccc2Cl)C1` (configuration not stated), the GFP/RFP ratio change was 0.609%.

`O=S(=O)(Nc1ncccn1)c1ccc(NS(=O)(=O)c2cccc(Cl)c2Cl)cc1`: the GFP/RFP ratio change was -0.508%.

As for `O=C1CCCC(O)=C1N=Nc1ccc(S(=O)(=O)N2CCOCC2)cc1`, the GFP/RFP ratio change is 48.9% (active).

Regarding `CCN(c1ccccc1)S(=O)(=O)c1ccc2[nH]c(=O)[nH]c2c1`, the GFP/RFP ratio change is -1.12%.

As for `N/C(=N\OS(=O)(=O)c1cccc([N+](=O)[O-])c1)c1ccncc1`, the GFP/RFP ratio change is 1.12%.

`NS(=O)(=O)c1ccc(N2C(=O)C3C4CC(C(Br)C4Br)C3C2=O)cc1` (configuration not stated): the GFP/RFP ratio change was -0.391%.

As for `CN=C1C=C/C(=N/N=c2\ccn(O)cc2C)C=C1C`, the GFP/RFP ratio change was 61% (active).

With `CN(CC(=O)Nc1ccccc1F)CC(=O)Nc1ccccc1Br`, the GFP/RFP ratio change was 7.11%.

Take `O=C(O)CC(Cn1cnnn1)c1ccccc1` (configuration not stated): the GFP/RFP ratio change is -0.417%.

In the case of `CC12CCC(C(=O)N(NC(=O)c3ccccc3O)C1=O)C2(C)C` (configuration not stated), the GFP/RFP ratio change is 2.09%.

As for `COc1cccc(NC(=O)Cn2c3ccc(F)cc3c3nc4n(c(=O)c32)CCS4)c1`, the GFP/RFP ratio change is 1.54%.

On to `Nc1nc(SCc2cccc(Br)c2)n[nH]1`, for which the GFP/RFP ratio change was 6.02%.

Turning to `COC(=O)NNC(=O)C1CCC(C)CC1` (configuration not stated), the GFP/RFP ratio change was 0.231%.

As for `COc1cc(NC(=O)CCS(=O)(=O)c2ccc3c(c2)oc(=O)n3C)cc(OC)c1`, the GFP/RFP ratio change is 0.489%.
